Laboratory results taken from paper PMC4201344 (ACS Chemical Biology, 2014).
Residue numbers refer to the chain shown, from its start.

Columns and labels:
[1] = target: T1, GluClβ T10′S (Caenorhabditis elegans, UniProt Q17328, T287S); assay: two-electrode voltage clamp, Xenopus laevis oocytes; assay type: cell-based, C. elegans; details: glutamate
T1 sequence (Q17328 23-434 T287S): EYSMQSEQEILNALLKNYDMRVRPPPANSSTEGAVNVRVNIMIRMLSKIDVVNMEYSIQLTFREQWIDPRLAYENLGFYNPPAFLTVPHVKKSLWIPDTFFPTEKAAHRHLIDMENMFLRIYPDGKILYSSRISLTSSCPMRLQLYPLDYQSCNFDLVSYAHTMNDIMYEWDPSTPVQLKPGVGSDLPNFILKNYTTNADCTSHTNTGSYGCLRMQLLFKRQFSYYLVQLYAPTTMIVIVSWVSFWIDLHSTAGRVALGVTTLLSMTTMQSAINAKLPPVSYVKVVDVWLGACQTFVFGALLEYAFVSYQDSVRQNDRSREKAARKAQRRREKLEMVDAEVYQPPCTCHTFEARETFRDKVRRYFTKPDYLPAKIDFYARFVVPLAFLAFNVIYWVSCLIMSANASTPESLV

[2] = target: T2, GluClβ A17′S (Caenorhabditis elegans, UniProt Q17328, A294S); assay: as above; assay type: cell-based, C. elegans; details: glutamate
T2 sequence (Q17328 23-434 A294S): T1 sequence (Q17328 23-434 T287S) with S265T, A272S

[3] = target: GluClβ T6′S/T10′S (Caenorhabditis elegans, UniProt Q17328, T283S/T287S); assay: as above; assay type: cell-based, C. elegans; details: glutamate
[4] = target: T3, GluClβ with α signal peptide, T6′S, Y156TAG Phe (Caenorhabditis elegans, UniProt Q17328, T283S/Y182F); assay: two-electrode voltage clamp, Xenopus laevis oocytes, nonsense suppression; assay type: cell-based, C. elegans; details: glutamate
T3 sequence (Q17328 23-434 Y182F/T283S): T1 sequence (Q17328 23-434 T287S) with Y160F, T261S, S265T
Outline: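 Site-specific TAG codon, read by 74mer THG73 tRNA ligated to dCA-acylated amino acid; NVOC removed by 5 min xenon-lamp irradiation just before injection. Oocytes coinjected with 37.5 ng mRNA plus ~1 μg/μL tRNA at 48 and 24 h pre-recording; unacylated 76mer tRNA served as read-through control.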

[5] = test system: GluClβ with α signal peptide, T6′S, Y156TAG F1–Phe; assay: two-electrode voltage clamp, Xenopus laevis oocytes, nonsense suppression; assay type: cell-based, C. elegans; details: glutamate
[6] = test system: GluClβ T6′S, Y206TAG Br–Phe; assay: as above; assay type: cell-based, C. elegans; details: glutamate
[7] = target: T4, GluClβ T6′S, T203A/Y206F (Caenorhabditis elegans, UniProt Q17328, T229A/T283S/Y232F); assay: two-electrode voltage clamp, Xenopus laevis oocytes; assay type: cell-based, C. elegans
T4 sequence (Q17328 23-434 T229A/Y232F/T283S): T1 sequence (Q17328 23-434 T287S) with T207A, Y210F, T261S, S265T

[8] = target: GluClβ T6′S, Q174A (Caenorhabditis elegans, UniProt Q17328, Q200A/T283S); assay: as above; assay type: cell-based, C. elegans; details: glutamate
[9] = target: GluClβ T6′S, S126A/Y156F (Caenorhabditis elegans, UniProt Q17328, S152A/T283S/Y182F); assay: two-electrode voltage clamp, Xenopus laevis oocytes; assay type: cell-based, C. elegans; details: glutamate
Outline: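 C. elegans GluClβ (mammalian codon-optimised) in pGEMhe, mutated by QuikChange; T7 mRNA. […] Voltage clamp at −60 mV in Ca-free ND96, pH 7.5. […] Peak currents taken from baseline, normalised, averaged per concentration, and fit to Hill equation (EC50, nH).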

[10] = target: GluClα receptor (Caenorhabditis elegans, UniProt G5EBR3); details: in the absence of ivermectin, Xenopus laevis oocytes; cited from earlier work
GluClα receptor, sequence (G5EBR3 21-461): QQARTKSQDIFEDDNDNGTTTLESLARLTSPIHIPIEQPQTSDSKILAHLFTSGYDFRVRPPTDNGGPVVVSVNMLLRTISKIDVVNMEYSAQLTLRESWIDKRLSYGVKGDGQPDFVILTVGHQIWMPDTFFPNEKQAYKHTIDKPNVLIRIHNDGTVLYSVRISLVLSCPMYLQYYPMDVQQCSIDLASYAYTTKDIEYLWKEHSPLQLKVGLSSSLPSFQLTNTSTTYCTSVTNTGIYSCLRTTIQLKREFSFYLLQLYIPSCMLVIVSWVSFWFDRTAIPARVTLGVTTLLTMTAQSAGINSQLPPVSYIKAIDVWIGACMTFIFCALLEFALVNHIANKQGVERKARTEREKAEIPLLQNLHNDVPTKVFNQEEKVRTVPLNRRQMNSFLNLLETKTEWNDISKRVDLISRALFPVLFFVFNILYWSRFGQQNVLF

GluClβ T6′S, Q174A, sequence (Q17328 23-434 Q200A/T283S): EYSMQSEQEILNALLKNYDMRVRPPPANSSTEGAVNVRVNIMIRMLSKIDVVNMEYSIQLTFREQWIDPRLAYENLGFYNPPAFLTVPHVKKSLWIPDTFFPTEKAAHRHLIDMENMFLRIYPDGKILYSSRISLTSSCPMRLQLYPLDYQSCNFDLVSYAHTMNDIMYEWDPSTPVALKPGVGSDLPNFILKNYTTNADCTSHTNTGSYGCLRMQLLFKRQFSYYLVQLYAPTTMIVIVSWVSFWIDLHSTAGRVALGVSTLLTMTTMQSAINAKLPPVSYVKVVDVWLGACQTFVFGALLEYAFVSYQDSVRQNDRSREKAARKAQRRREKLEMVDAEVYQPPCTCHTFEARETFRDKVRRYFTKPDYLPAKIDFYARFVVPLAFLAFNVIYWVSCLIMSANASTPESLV
GluClβ T6′S/T10′S, sequence (Q17328 23-434 T283S/T287S): as the sequence (Q17328 23-434 Q200A/T283S) above, with A178Q, T265S counted along it
GluClβ T6′S, S126A/Y156F, sequence (Q17328 23-434 S152A/Y182F/T283S): as the sequence (Q17328 23-434 Q200A/T283S) above, with S130A, Y160F, A178Q counted along it

Structure (SMILES): N[C@@H](CCC(=O)O)C(=O)O [glutamate]
- EC50 [1]: 11 ± 1 µM
- Hill [1]: 2.5 ± 0.1
- Imax [1]: 0.3–4 μA
- EC50 [2]: 230 ± 10 µM
- Hill [2]: 2.5 ± 0.1
- Imax [2]: 0.6–12 μA
- EC50 [3]: constitutive activity, some glutamate response
- EC50 [4]: 17000 ± 1000 µM
- Hill [4]: 1.7 ± 0.1
- Imax [4]: 1–4 μA
- EC50 [5]: 14000 ± 1000 µM
- Hill [5]: 2.0 ± 0.1
- Imax [5]: 0.1–5 μA
- EC50 [6]: 980 ± 30 µM
- Hill [6]: 2.5 ± 0.1
- Imax [6]: 0.08–6 μA
- EC50 ([7]; glutamate): 210 ± 10 µM
- Hill ([7]; glutamate): 2.2 ± 0.1
- Ω ([7]; mutant cycle analysis T203A, Y206F): 1/37
- ΔΔG ([7]; mutant cycle analysis, coupling T203A/Y206F): 2.1 kcal/mol
- EC50 [8]: 110 ± 10 µM
- Hill [8]: 2.4 ± 0.2
- EC50 [9]: no response
- activation by glutamate [10]: not activated
